WT yeast gro inh = growth inhibition of WT strain, primary screen, mitochondrial fusion inhibitor project, WT and mutant strains, chemical genetic | mitochondrial fusion phenotypic screen | inhibition, % at 10 µM | actives 2.1% (n = 190,000); in the data active means inhibition above about 58%; tested in S. cerevisiae
14-3-3 Bad PPI = inhibitors of 14-3-3 zeta/Bad binding, primary screen, biochemical, TR-FRET, bovine 14-3-3 zeta; 14-3-3 protein zeta/delta (Bos taurus), P63103; TR-FRET 14-3-3zeta/Dy647-pBad peptide displacement, 1 h; inhibition, % at 21.7 µM; actives 0.71% (n = 220,000); AID 781, 2007;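 active means inhibition above about 70%, limit read from the data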;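 further: 0% = full 14-3-3 plus peptide FRET controls and 100% = background without 14-3-3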
NCF1 inh = p47phox/p22phox peptide binding inhibitors, primary screen, biochemical, uHTS, NADPH oxidase regulatory subunit; Neutrophil cytosol factor 1 (Homo sapiens), P14598; fluorescence polarization, 2 h; inhibition, % at 24.7 µM; actives 0.53% (n = 220,000);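 active means inhibition above about 30%, limit read from the data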;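 further: 0% = p47phox with labelled peptide and 100% = labelled peptide alone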
RBBP9 inhibitor = human RBBP9 inhibitors, primary screen, biochemical, fluorescence polarization, FP-Rh probe, HTS; Serine hydrolase RBBP9 (Homo sapiens), O75884; recombinant RBBP9; inhibition, % at 7.94 µM; actives 0.2% (n = 220,000);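 active means inhibition above the campaign mean of all tested compounds plus 3 SD, cut at about 14% in these data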;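 further: plate controls were DMSO wells with RBBP9 for no effect and wells lacking RBBP9 protein for full effect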
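Measured by: FP readout at 525/598 nm; material: recombinant human RBBP9; also added: Serine-hydrolase probe FP-Rh, 375 nM pre-mixing; medium: Tris buffer pH 8.0, NaCl, Pluronic; replication: one well per compound; doses: one concentration, 7.94 µM nominal, 0.794% DMSO; timing: preincubation 30 min plus labeling 45 min at 25 °C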
KCC2 mod = KCC2 cotransporter modulators, thallium flux, primary screen, cell-based, HEK293 KCC2, FluoZin-2 fluorescence, MLSMR; actives 2.2% (n = 190,000); Solute carrier family 12 member 5 (Homo sapiens), Q9H2X9; KCC2 cells, thallium flux FluoZin-2 fluorescence; B-score of Tl+ flux slope (higher = more flux/activation; lower = inhibition) at 10 µM;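 active means thallium flux slope and its plate-corrected score both differing from the plate sample mean at a set confidence after two filtering rounds, in either direction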;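 further: slope of fluorescence scaled to starting intensity during 10 to 20 s after thallium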
Target sequence (Q9H2X9 whole entry, looked up): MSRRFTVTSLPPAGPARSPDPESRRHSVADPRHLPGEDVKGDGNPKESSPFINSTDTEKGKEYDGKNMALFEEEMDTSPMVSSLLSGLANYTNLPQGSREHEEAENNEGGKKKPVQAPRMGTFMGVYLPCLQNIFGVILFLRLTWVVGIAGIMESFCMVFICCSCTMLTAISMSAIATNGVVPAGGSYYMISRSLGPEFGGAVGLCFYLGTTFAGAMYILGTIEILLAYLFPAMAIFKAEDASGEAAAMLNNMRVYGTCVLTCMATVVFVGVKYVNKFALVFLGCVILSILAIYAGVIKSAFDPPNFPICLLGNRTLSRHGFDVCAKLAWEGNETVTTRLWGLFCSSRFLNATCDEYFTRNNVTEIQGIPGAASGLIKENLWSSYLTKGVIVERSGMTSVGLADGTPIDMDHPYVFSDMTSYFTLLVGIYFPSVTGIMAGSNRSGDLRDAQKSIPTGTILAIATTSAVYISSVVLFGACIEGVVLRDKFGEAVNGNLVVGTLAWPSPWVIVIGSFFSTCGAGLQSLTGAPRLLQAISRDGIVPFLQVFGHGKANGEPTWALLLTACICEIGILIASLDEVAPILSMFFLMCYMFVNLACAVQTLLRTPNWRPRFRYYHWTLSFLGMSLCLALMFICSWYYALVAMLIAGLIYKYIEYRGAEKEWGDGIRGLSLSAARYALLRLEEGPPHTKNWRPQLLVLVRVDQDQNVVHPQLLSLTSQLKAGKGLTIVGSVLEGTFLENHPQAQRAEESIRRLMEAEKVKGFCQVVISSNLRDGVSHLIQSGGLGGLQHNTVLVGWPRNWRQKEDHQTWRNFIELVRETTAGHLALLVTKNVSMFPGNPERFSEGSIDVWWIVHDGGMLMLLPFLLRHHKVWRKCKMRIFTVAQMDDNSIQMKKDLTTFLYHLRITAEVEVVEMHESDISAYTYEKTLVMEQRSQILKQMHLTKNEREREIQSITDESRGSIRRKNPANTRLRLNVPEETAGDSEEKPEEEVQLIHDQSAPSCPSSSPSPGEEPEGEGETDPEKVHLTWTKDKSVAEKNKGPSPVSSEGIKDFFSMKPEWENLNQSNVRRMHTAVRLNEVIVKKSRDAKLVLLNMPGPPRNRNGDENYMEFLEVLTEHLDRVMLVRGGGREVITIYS
ROMK primary = ROMK potassium channel modulators, primary screen, cell-based, thallium flux, MLSMR library; B-score at 10 µM; Tet-inducible ROMK, thallium flux fluorescence; actives lie on both sides; actives 2% (n = 130,000); AID 1918, 2009;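 active means signal ratio slope over the read window, or its plate-corrected B-score, at least 3 SD from the plate mean, either direction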;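 further: B-score of the F/F0 ratio slope over 7 to 12 s after thallium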
KCC2 sec1 = KCC2 modulators in sodium-free buffer, confirmation, cell-based, HEK293 KCC2, thallium flux, secondary assay. shares compounds with KCC2 mod. FluoZin2 fluorescence; hits give high values. normalised thallium flux (F/F0 slope) at 10 µM. actives 15% (n = 3,700). AID 1713, 2009;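 active means thallium flux slope above the same plate's solvent-only control mean plus 3 SD; inconclusive means the two replicate wells disagree; inactive means no significant difference from solvent-only control wells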
KCC2 bumet counter = thallium flux persisting under bumetanide in KCC2 cells, confirmation, counter-screen for KCC2 modulator project, cell-based, HEK293 KCC2, FluoZin2, secondary assay 3. shares compounds with KCC2 mod. HEK293-KCC2 + bumetanide/ouabain; hits give high values. normalized thallium flux at 10 µM. actives 49% (n = 3,700). AID 1714, 2009;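 active means thallium entry rate above the same plate's blocked-transporter control wells by more than 3 SD; inconclusive means the two repeat wells disagree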;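 further: raw slope of fluorescence over initial fluorescence between 10 and 20 s after thallium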
KCC2 sec2 = KCC2 modulators without ouabain present, confirmation, cell-based, HEK293 KCC2, thallium flux, FluoZin2, secondary assay 2 | shares compounds with KCC2 mod | thallium flux FluoZin2 fluorescence; actives lie on both sides; F/F0 rise rate, 10–20 s post-thallium | normalized thallium flux at 10 µM | actives 23% (n = 3,700) | AID 1715, 2009;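 active means thallium flux slope more than 3 SD above or below the plate's solvent-only control mean, mostly below; inconclusive means the two repeat wells disagreed; inactive means no significant shift from solvent-only controls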;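 further: raw slope with 0.1% DMSO as baseline and bumetanide as block control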
HEK counter1 = thallium flux modulation in parental HEK cells, confirmation, counter-screen for KCC2 modulator project, cell-based, counterscreen 1. shares compounds with KCC2 mod. HEK293 parental cells, thallium flux FluoZin2, ouabain; baseline-ratio fluorescence slope, 10–20 s after thallium. thallium flux rate (normalised fluorescence) at 10 µM. actives 46% (n = 3,700);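 active means thallium flux rate significantly above the same plate's solvent-only control wells, beyond their mean plus 3 SD; inconclusive means the two replicate wells gave conflicting results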
KCC2 retest ouab = KCC2 inhibitors and activators, ouabain retest, confirmation, HEK-KCC2 cells; AID 1717, 2009; HEK293-KCC2, thallium flux FluoZin2 fluorescence; bidirectional: low = inhibitor, high = activator; actives 48% (n = 3,700); shares compounds with KCC2 mod; raw Tl+ flux slope (below DMSO = inhibition, above = activation) at 10 µM;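 active means thallium flux slope beyond 3 SD from same-plate DMSO control mean in most replicates, usually higher, sometimes lower; inconclusive means repeat tests gave conflicting results; inactive means no significant difference from controls in most replicates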;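 further: slope of initial-normalized fluorescence between seconds 10 and 20 after thallium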
HEK293 Tl flux2 = native HEK Tl+ uptake effects, second counter-screen – HEK cells, counterscreen 2, counter-screen for KCC2 modulator project, confirmation; AID 1718, 2009; shares compounds with KCC2 mod; HEK293 parental, thallium flux FluoZin-2 fluorescence slope; actives 33% (n = 3,700); thallium flux slope at 10 µM;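 active means thallium flux slope above the same plate's solvent-control mean plus 3 SD in both duplicate wells; inconclusive means duplicate wells that disagreed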;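 further: run without ouabain in cells lacking the KCC2 cotransporter; slope of fluorescence scaled to its starting value between 10 and 20 s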
The depositor's hits bear a star; ? = inconclusive; nt = no result shown. In the library only some 5.8% were active in any assay of this set; here they are far more common.

SMILES	WT yeast gro inh	14-3-3 Bad PPI	NCF1 inh	RBBP9 inhibitor	KCC2 mod	ROMK primary	KCC2 sec1	KCC2 bumet counter	KCC2 sec2	HEK counter1	KCC2 retest ouab	HEK293 Tl flux2
Cc1ccc(C(=O)Nc2nc(=O)n(C(=O)c3ccccc3Cl)s2)cc1	-16	24	-38	4	-7.2*	-2.3	0.0061	?	0.024*	0.0063	0.012*	0.0089
O=C(O)c1ccc(C=C(c2nc3ccccc3s2)c2nc3ccccc3s2)cc1	74*	-11	-30	-7	-5.2*	-0.085	0.0077	0.0068	0.031	0.0062	0.017	0.0095
COc1ccc(S(=O)(=O)N2CCOC2CNC(=O)C(=O)NCCc2c[nH]c3ccccc23)cc1C (stereo not drawn)	9	-12	-32	-7	-0.93	-1.4	nt	nt	nt	nt	nt	nt
C/C(=N\NC(=S)Nc1ccccc1C)c1cc2ccccc2o1	nt	-10	-22	-1	40*	nt	0.008	0.047*	0.048*	0.043*	0.052*	0.035*
COc1cccc(N2CCN(S(=O)(=O)c3ccc4nc(-c5ccccc5)[nH]c4c3)CC2)c1	5	-1	5	1	9.1*	1.3	0.0087	0.0051	0.031	0.0078	0.019	0.01
Cc1cc(=O)oc2cc(OCCSCCN3CCCCC3)ccc12	nt	4	-5	-1	0.17	nt	nt	nt	nt	nt	nt	nt
O=C(c1cc2c(s1)-c1ccccc1S(=O)(=O)C2)N1CCN(Cc2ccccc2)CC1	13	9	-17	0	-2.7	nt	0.0062	0.0058	0.028	0.0065	?	0.0093
CC(/C=C/c1ccccc1)=N\NC(N)=S	18	-3	-5	-12	1.9	-0.41	nt	nt	nt	nt	nt	nt
CSc1sc(C(=O)O)c2c1C(=O)CCC2	13	-1	-16	-8	-4*	0.21	0.0099	?	0.035	0.0076	0.023	0.011
CC(C)(C)NC(=O)CN1CCN(C(=O)CCl)CC1	10	-1	-6	-8	0.29	-0.12	nt	nt	nt	nt	nt	nt
Cc1ccc(C)c(S(=O)(=O)NC(CC(C)C)C(=O)O)c1 (stereo not drawn)	15	-5	-3	-9	5.6*	nt	0.019	?	0.031	0.0073	0.014	0.01
O=C(Nc1ccc(F)c([N+](=O)[O-])c1)c1ccc2c(c1)C(=O)OC2=O	nt	13	-8	-5	0.17	nt	nt	nt	nt	nt	nt	nt

High-throughput results deposited in PubChem by several laboratories.
